This is a sample that favours compounds with a hit; in the whole collection about 3.8% have one here.
HCV NS3 hel inh: inhibitors of HCV NS3 helicase, primary screen, biochemical, Cy5 molecular beacon fluorescence. NS3 helicase DNA unwinding. Hepatitis C virus NS3 helicase. 0.56% of 290,000 active. inhibition, % at 10.9 µM. AID 1800, 2009;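 active = inhibition above the mean of all tested compounds plus 3 SD, set per campaign, cut at about 35% in these data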
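assay system = NS3 helicase fragment of HCV | buffer or medium = MOPS pH 6.5, MgCl2, DTT, Tween20, BSA | timing = 60 min unwinding reaction at 25 °C after ATP addition | signal = Cy5 beacon fluorescence read at start and 1 h | read-out basis = % inhibition of unwinding | control set = low DMSO, high thioflavine S at 110 µM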
HSF1 inh: HSF1 inhibitors in luciferase reporter cells, primary screen, cell-based, NIH3T3, luminescence. NIH3T3-HGL HSE-luciferase, MG132-induced, luminescence 8 h; active compounds read low. activity change, negative = inhibition, % at 7.5 µM (by protocol). 0.77% of 300,000 active. AID 2098, 2009;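 active = more than half of replicate wells show activity change below -50%, luminescence cut by over half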;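 also: luciferase reports HSF-1 transcriptional activity via heat shock element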
HSP90 refold inh: HSP90 inhibitors, primary screen, cell lysate, luminescence | Heat shock protein HSP 90 (rabbit reticulocyte lysate; luciferase refolding) | Rabbit reticulocyte lysate, luciferase refolding luminescence, 3 h | inhibition, % at 5.6 µM | AID 1789, 2009 | 0.91% of 290,000 active;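 active = inhibition above the screen-wide mean plus 3 SD, computed separately per campaign, cut at about 16% in these data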;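 also: inhibitors lower the luminescence because luciferase stays unfolded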
Hep lipid drop: inhibitors of hepatocyte lipid droplet formation, primary screen, imaging, high-throughput imaging, BODIPY stain; AML12 mouse hepatocytes, oleate lipid droplets; inhibition, % at 6.5 µM; 0.4% of 240,000 active; AID 1656, 2009;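 active = lipid droplet intensity inhibited by at least 50%, with more than 500 cells counted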
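Assay system: AML12 hepatocytes (mouse); Probe or stimulus: oleic acid at 100 µM to induce lipid droplet formation; Dosing: compound at 6.5 µM only; Schedule: compound with oleate, overnight; Detection: fluorescence imaging, 20x objective, two fields per well; Measure: % inhibition of lipid droplet signal.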
HSF-1 act: HSF-1 activators, primary screen, NIH3T3-HGL cells, MG132 stress, luminescence, single point. 1.7% of 300,000 active. NIH3T3-HGL HSF-1 luciferase reporter, 8 h; 100% = twice DMSO control signal. activation, % at 9 µM;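 active = mean replicate activation of at least 50% with a set share of replicates each reaching 50%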
A number is an active result.

For COC(=O)c1sccc1NC(=O)Nc1ccc(Cl)c(Cl)c1 the results were HCV NS3 hel inh inactive, HSF1 inh inactive, HSP90 refold inh inactive, Hep lipid drop inactive and HSF-1 act 66.
Cc1ccnc(NC(=O)c2ccc(S(=O)(=O)NCc3ccco3)cc2)c1 was read as HSF1 inh inactive and HSF-1 act inactive.
`C[N+]1(C)CCC(OC(=O)C(O)(c2ccccc2)C2CCCC2)C1` (stereo not drawn) gave HSF1 inh inactive and HSF-1 act inactive.
Screening O=C(N/N=C/C(Br)=C\c1ccccc1)c1ccc2nc[nH]c2c1 returned HCV NS3 hel inh inactive, HSF1 inh inactive, HSP90 refold inh inactive, Hep lipid drop inactive and HSF-1 act 125.
Screening CN1CCN(C(=O)/C(=C/c2cccnc2)NC(=O)c2cccc(Br)c2)CC1 returned HCV NS3 hel inh inactive, HSF1 inh inactive, HSP90 refold inh inactive, Hep lipid drop inactive and HSF-1 act 72.
`CCCN(c1ccc(OCC)cc1)S(=O)(=O)c1ccc2c(c1)NC(=O)CO2` gave HCV NS3 hel inh inactive, HSF1 inh inactive, HSP90 refold inh inactive, Hep lipid drop inactive and HSF-1 act inactive.
`Cc1ccc(CNC(=O)Cn2ccc3cc(S(=O)(=O)N4CCCCCC4)ccc32)cc1` gave HCV NS3 hel inh inactive, HSF1 inh inactive, HSP90 refold inh inactive, Hep lipid drop inactive and HSF-1 act inactive.
For COc1ccc(CCNC(=O)CN(c2ccc(OC)c(OC)c2)S(C)(=O)=O)cc1OC the results were HCV NS3 hel inh inactive, HSF1 inh -65.8, HSP90 refold inh inactive, Hep lipid drop inactive and HSF-1 act inactive.
Cc1cc(NC(=O)Nc2cccc(Cl)c2)n(-c2ccccn2)n1 was read as HCV NS3 hel inh inactive, HSF1 inh inactive, HSP90 refold inh inactive, Hep lipid drop inactive and HSF-1 act inactive.
Screening O=C(CN1C(=O)C2C3C=CC(C3)C2C1=O)OCC(=O)c1ccc(Br)cc1 (stereo not drawn) returned HCV NS3 hel inh inactive, HSF1 inh -60.2, HSP90 refold inh inactive, Hep lipid drop inactive and HSF-1 act inactive.
Screening CCn1c(SCC(=O)Nc2ccc(OC)cc2)nc2nc3c(cc2c1=O)COC(C)(C)C3 returned HCV NS3 hel inh inactive, HSP90 refold inh inactive and Hep lipid drop inactive.
Screening CCOc1ccc(N(CC(=O)NC2CCCCC2)C(=O)CCC(=O)Nc2nc(C)cs2)cc1 returned HCV NS3 hel inh inactive, HSF1 inh -59.0, HSP90 refold inh inactive, Hep lipid drop inactive and HSF-1 act inactive.
For COc1ccc2c(CC(=O)Nc3nccs3)coc2c1 the results were HCV NS3 hel inh inactive, HSF1 inh inactive, HSP90 refold inh inactive, Hep lipid drop inactive and HSF-1 act 72.
`Cc1ccnc(NS(=O)(=O)c2ccc(NS(=O)(=O)c3ccc([N+](=O)[O-])cc3)cc2)n1` gave HCV NS3 hel inh inactive, HSF1 inh inactive, HSP90 refold inh inactive, Hep lipid drop inactive and HSF-1 act inactive.
Screening CCOc1c(Br)cc(/C=N\NC(=O)c2ccccc2)cc1OC returned HCV NS3 hel inh inactive, HSF1 inh inactive, HSP90 refold inh inactive, Hep lipid drop inactive and HSF-1 act inactive.
`CCOc1ccc2nc(N3C(=O)CNC3=S)sc2c1` gave HCV NS3 hel inh inactive, HSF1 inh inactive, HSP90 refold inh inactive, Hep lipid drop inactive and HSF-1 act 62.
Screening Cc1ccc(-c2nc(CSCC(=O)N3CCN(c4ccccn4)CC3)c(C)o2)cc1 returned HCV NS3 hel inh inactive, HSF1 inh inactive, HSP90 refold inh inactive and HSF-1 act inactive.
CCCNc1nc2c(c(=O)n(C)c(=O)n2C)n1Cc1ccc(F)cc1 was read as HCV NS3 hel inh inactive, HSF1 inh inactive, HSP90 refold inh inactive, Hep lipid drop inactive and HSF-1 act inactive.
`O=C(N/N=C/c1c(F)cccc1Cl)C(=O)N1CCCCCC1` gave HCV NS3 hel inh inactive, HSF1 inh inactive, HSP90 refold inh inactive, Hep lipid drop inactive and HSF-1 act inactive.
For COc1ccc2oc(=O)c(N3C(=O)c4ccccc4C3=O)cc2c1 the results were HCV NS3 hel inh inactive, HSF1 inh -66, HSP90 refold inh inactive, Hep lipid drop inactive and HSF-1 act inactive.
For O=C(Nc1ccc(Br)cc1)Nc1ccccc1Cl the results were HCV NS3 hel inh inactive, HSF1 inh inactive, HSP90 refold inh inactive, Hep lipid drop inactive and HSF-1 act 58.
For Cc1ccc(/C=C/C(=O)OCC(=O)NCCN2C(=O)CSC2=O)o1 the results were HCV NS3 hel inh inactive, HSF1 inh -73, HSP90 refold inh inactive, Hep lipid drop inactive and HSF-1 act inactive.
`Cn1cccc1/C=C1\SC(=Nc2cccc(O)c2)NC1=O` gave HCV NS3 hel inh inactive, HSF1 inh inactive, HSP90 refold inh inactive, Hep lipid drop inactive and HSF-1 act inactive.
For O=C1C2CCCN2c2ccc(S(=O)(=O)N3CCOCC3)cc2N1Cc1cccc(C(F)(F)F)c1 (stereo not drawn) the results were HCV NS3 hel inh inactive, HSF1 inh -85, HSP90 refold inh inactive and HSF-1 act inactive.
`CC1=NC(=O)C(N=Nc2cccc(C(=O)O)c2)N1c1ccccc1` (stereo not drawn) gave HCV NS3 hel inh inactive, HSF1 inh inactive, HSP90 refold inh 16.6, Hep lipid drop inactive and HSF-1 act inactive.
For Cc1ccc2c(c1)N(CC(=O)O)C(=O)CO2 the results were HCV NS3 hel inh inactive, HSF1 inh -79.6, HSP90 refold inh inactive and HSF-1 act inactive.
O=C(O)c1cccc(COc2ccc(CO)cc2Cl)c1 was read as HSF1 inh -91, Hep lipid drop inactive and HSF-1 act inactive.
Screening O=C(CN1CCN(C(=O)C2CCCO2)CC1)Nc1cc(C(F)(F)F)ccc1Cl (stereo not drawn) returned HCV NS3 hel inh inactive, HSF1 inh inactive, HSP90 refold inh inactive, Hep lipid drop inactive and HSF-1 act inactive.
`Cn1nnc2c[n+](CC(=O)c3ccc(Cl)cc3)cc(Br)c21` gave HCV NS3 hel inh inactive, HSF1 inh inactive, HSP90 refold inh inactive, Hep lipid drop inactive and HSF-1 act inactive.
CCCN1C(=O)S/C(=C\c2ccc(N3CCOCC3)cc2C)C1=O was read as HCV NS3 hel inh inactive and HSP90 refold inh inactive.
Screening Cn1c(=O)c2c(nc(Oc3cccc(O)c3)n2C)n(C)c1=O returned HCV NS3 hel inh inactive, HSF1 inh -77, HSP90 refold inh inactive, Hep lipid drop inactive and HSF-1 act inactive.
Screening CCOC(=O)c1oc2cc(O)ccc2c(=O)c1-c1ccccc1OC returned HCV NS3 hel inh inactive, HSF1 inh inactive, HSP90 refold inh inactive and HSF-1 act inactive.
Screening CC(=O)Nc1ccc(N=c2cc([N+](=O)[O-])cc(Cl)n2O)cc1 returned HCV NS3 hel inh inactive, HSF1 inh inactive, HSP90 refold inh inactive, Hep lipid drop inactive and HSF-1 act inactive.

Screening data: PubChem BioAssay, several laboratories
